According to ChEMBL document CHEMBL1137720, “New acyclic nucleosides analogues as potential analgesic, anti-inflammatory, anti-oxidant and anti-microbial derived from pyrimido[4,5-b]quinolines” (2009):

Columns and labels:
Mus musculus [1] = species on record: Mus musculus; experiment: Analgesic activity in Swiss mouse assessed as reaction time after 30 mins by hot plate test; type: functional
Summary of the method: (§1)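 Swiss mice of both sexes, 25–30 g, were housed at 22 ± 1 °C on a 12 h light/dark cycle with free access to diet and water. Hot-plate testing followed Turner's method.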

Mus musculus [2] = species on record: Mus musculus; experiment: Analgesic activity in Swiss mouse assessed as reaction time after 90 mins by hot plate test; type: functional; summary of the method: as §1
Mus musculus [3] = species on record: Mus musculus; experiment: Analgesic activity in Swiss mouse assessed as reaction time after 60 mins by hot plate test; type: functional; summary of the method: as §1
Nucleic Acid = experiment: Inhibition of bleomycin-induced DNA damage assessed as absorbance at 532 nm after 1 hr at 37 degC; type: nucleic-acid assay
Summary of the method: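 The 0.5 mL reaction contained calf thymus DNA (0.5 mg/mL), bleomycin sulfate (0.05 mg/mL), MgCl2 (5 mM), FeCl3 (50 µM) and compound at varying concentrations. After 1 h at 37 °C, the reaction was stopped with EDTA. TBA (1%) and HCl (25%) were added, followed by 10 min at 80 °C. After centrifugation, DNA damage was read as A532.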

[4] = Antioxidant activity in Sprague-Dawley rat erythrocytes assessed as ABTS-induced hemolysis after 1 hr; type: functional, Erythrocyte; parameters: concentration or dose not given beside the values
Staphylococcus aureus = experiment: Antibacterial activity against Staphylococcus aureus ATCC 25923 at 100 ug/disk after 24 to 48 hrs by agar disk diffusion method; type: functional; conditions: read-out: DIZ
Summary of the method: (§2)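 Agar disc diffusion used sterile 5 mm filter-paper discs loaded with 100 µg per disc, with DMSO as solvent. Plates were incubated 24–28 h at 37 °C and inhibition zone diameters measured: 6–10 mm slight, 11–15 mm moderate, >15 mm high. For MIC, discs carried varying amounts, and MIC was the lowest amount giving no visible growth.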

Escherichia coli = experiment: Antibacterial activity against Escherichia coli ATCC 23566 at 100 ug/disk after 24 to 48 hrs by agar disk diffusion method; type: functional; conditions: read-out: DIZ; summary of the method: as §2
Candida albicans = experiment: Antimicrobial activity against Candida albicans ATCC 14053 at 100 ug/disk after 5 days by agar disk diffusion method; type: functional; conditions: ATCC 14053, 120 h, read-out: DIZ
Rattus norvegicus [5] = experiment: Antiinflammatory activity in Sprague-Dawley rat assessed as inhibition of carrageenan-induced paw edema after 2 hrs; type: functional
Summary of the method: (§3)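 Adult female Sprague-Dawley rats, 150–180 g, were used (n = 6 per group). Paw volume increase after carrageenan was read at 1, 2, 3 and 4 h. % edema inhibition was calculated against untreated controls. The reference drug was given orally at 10 mg/kg as an aqueous suspension.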

Pseudomonas aeruginosa = experiment: Antibacterial activity against Pseudomonas aeruginosa ATCC 10145 at 100 ug/disk after 24 to 48 hrs by agar disk diffusion method; type: functional; conditions: read-out: DIZ; summary of the method: as §2
Rattus norvegicus [6] = experiment: Antiinflammatory activity in Sprague-Dawley rat assessed as inhibition of carrageenan-induced paw edema after 1 hr; type: functional; summary of the method: as §3
Rattus norvegicus [7] = experiment: Antiinflammatory activity in Sprague-Dawley rat assessed as inhibition of carrageenan-induced paw edema after 4 hrs; type: functional; summary of the method: as §3
Aspergillus fumigatus = experiment: Antimicrobial activity against Aspergillus fumigatus ATCC 96918 at 100 ug/disk after 5 days by agar disk diffusion method; type: functional; conditions: ATCC 96918, 120 h, read-out: DIZ
[8] = Antioxidant activity assessed as inhibition of ABTS-oxidation in 0.1 M phosphate buffer at pH 7; type: functional
Summary of the method: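 ABTS (60 µM, 2 mL) was mixed with MnO2 (25 mg/mL) in 0.1 M phosphate buffer pH 7, then shaken, centrifuged and filtered. Radical solution A734 was set to about 0.5. MeOH/buffer served as negative control.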

Rattus norvegicus [9] = experiment: Antiinflammatory activity in Sprague-Dawley rat assessed as inhibition of carrageenan-induced paw edema after 3 hrs; type: functional; summary of the method: as §3
Rattus norvegicus [10] = experiment: Antiinflammatory activity in Sprague-Dawley rat assessed as inhibition of carrageenan-induced paw edema at 10 mg/kg, po after 3 hrs; type: functional; summary of the method: as §3
Rattus norvegicus [11] = experiment: Antiinflammatory activity in Sprague-Dawley rat assessed as inhibition of carrageenan-induced paw edema at 10 mg/kg, po after 4 hrs; type: functional; summary of the method: as §3
Rattus norvegicus [12] = species on record: Rattus norvegicus; experiment: animal or person; conditions: Sprague-Dawley, po, 2 h, read-out: INH
Rattus norvegicus [13] = experiment: Antiinflammatory activity in Sprague-Dawley rat assessed as inhibition of carrageenan-induced paw edema at 10 mg/kg, po after 1 hr; type: functional; summary of the method: as §3

Structure (SMILES)	Activity (Mus musculus [1]) [s]	Activity (Mus musculus [2]) [s]	Activity (Mus musculus [3]) [s]	deltaA (Nucleic Acid)	Activity [4] [%]	zone of inhibition at 100 µg/disc (Staphylococcus aureus) [mm]	zone of inhibition at 100 µg/disc (Escherichia coli) [mm]	zone of inhibition at 100 µg/disc (Candida albicans) [mm]	inhibition (INH) (Rattus norvegicus [5]) [%]	zone of inhibition at 100 µg/disc (Pseudomonas aeruginosa) [mm]	inhibition (INH) (Rattus norvegicus [6]) [%]	inhibition (INH) (Rattus norvegicus [7]) [%]	zone of inhibition at 100 µg/disc (Aspergillus fumigatus) [mm]	inhibition [8] [%]	inhibition (INH) (Rattus norvegicus [9]) [%]	inhibition in vivo at 10 mg/kg (Rattus norvegicus [10]) [%]	inhibition in vivo at 10 mg/kg (Rattus norvegicus [11]) [%]	inhibition in vivo at 10 mg/kg (Rattus norvegicus [12]) [%]	inhibition in vivo at 10 mg/kg (Rattus norvegicus [13]) [%]
CC(=O)Oc1ccccc1C(=O)O [ASPIRIN]	5.1	8.65	7.683	–	–	–	–	–	–	–	–	–	–	–	–	–	–	–	–
O=C1O[C@H]([C@@H](O)CO)C(O)=C1O [ASCORBIC ACID]	–	–	–	0.026	3.93	–	–	–	–	–	–	–	–	–	–	–	–	–	–
O=c1c2c(-c3ccc(Cl)cc3)c3c(nc2nc2[nH]nc([C@@H](O)[C@H](O)[C@H](O)CO)n12)/C(=C/c1ccc(Cl)cc1)CCC3	3.6	8.433	5.933	0.05	3.51	20	20	12	52	19	40.62	46.67	16	66.7	45.31	–	–	–	–
CC(=O)OC[C@@H](OC(C)=O)[C@@H](OC(C)=O)[C@@H](/C=N/Nc1nc2nc3c(c(-c4ccc(Cl)cc4)c2c(=O)n1OC(C)=O)CCC/C3=C\c1ccc(Cl)cc1)OC(C)=O	3.667	4.583	3.483	–	30.75	13	14	10	28	15	18.75	22.22	8	35.2	28.98	–	–	–	–
O=c1[nH]c(=S)[nH]c2nc3c(c(-c4ccccc4)c12)CCC/C3=C\c1ccccc1	2.7	2.583	2.65	–	35.75	14	17	11	24	15	31.25	25	13	44.4	27.54	–	–	–	–
O=c1c2c(-c3ccc(Cl)cc3)c3c(nc2nc2[nH]nc([C@H](O)[C@H](O)[C@H](O)CO)n12)/C(=C/c1ccc(Cl)cc1)CCC3	3.55	6.667	5.35	0.045	3.42	22	18	13	40.58	18	46.88	39.81	13	68.8	39.06	–	–	–	–
CC(=O)OC[C@@H](OC(C)=O)[C@@H](OC(C)=O)[C@@H](OC(C)=O)[C@@H](OC(C)=O)c1n[nH]c2nc3nc4c(c(-c5ccc(Cl)cc5)c3c(=O)n12)CCC/C4=C\c1ccc(Cl)cc1	2.483	2.633	2.667	–	8.18	13	14	11	14.8	12	18.75	19.57	12	40.7	13.28	–	–	–	–
NNc1nc2nc3c(c(-c4ccc(Cl)cc4)c2c(=O)[nH]1)CCC/C3=C\c1ccc(Cl)cc1	3.7	6.617	4.067	–	5.45	18	22	13	34	20	34.38	35.19	11	59.3	37.68	–	–	–	–
CC(=O)OC[C@@H](OC(C)=O)[C@H](OC(C)=O)[C@H](OC(C)=O)[C@@H](OC(C)=O)c1n[nH]c2nc3nc4c(c(-c5ccc(Cl)cc5)c3c(=O)n12)CCC/C4=C\c1ccc(Cl)cc1	2.65	2.483	2.667	–	8.33	10	14	11	14	10	21.88	17.19	11	42.6	18.48	–	–	–	–
O=c1c2c(-c3ccc(Cl)cc3)c3c(nc2nc2[nH]nc([C@H](O)[C@@H](O)[C@@H](O)[C@H](O)CO)n12)/C(=C/c1ccc(Cl)cc1)CCC3	3.767	6.767	5.45	0.029	4.01	20	20	11	56	19	50	50	7	83.7	49.27	–	–	–	–
O=C(O)c1cn(C2CC2)c2cc(N3CCNCC3)c(F)cc2c1=O [CIPROFLOXACIN]	–	–	–	–	–	24	–	–	–	24	–	–	–	–	–	–	–	–	–
O=c1c2c(-c3ccc(Cl)cc3)c3c(nc2nc2[nH]nc([C@H](O)[C@H](O)[C@H](O)[C@H](O)CO)n12)/C(=C/c1ccc(Cl)cc1)CCC3	4.65	9.567	7.4	0.026	4.23	19	24	12	44	22	62.5	40.62	16	81.5	42.03	–	–	–	–
CC(=O)N1CCN(c2ccc(OCC3COC(Cn4ccnc4)(c4ccc(Cl)cc4Cl)O3)cc2)CC1 (configuration not stated) [KETOCONAZOLE]	–	–	–	–	–	–	–	21	–	–	–	–	19	–	–	–	–	–	–
CC(=O)OC[C@@H](OC(C)=O)[C@@H](OC(C)=O)[C@H](/C=N/Nc1nc2nc3c(c(-c4ccc(Cl)cc4)c2c(=O)n1OC(C)=O)CCC/C3=C\c1ccc(Cl)cc1)OC(C)=O	3.5	4.033	3.483	–	6.06	11	14	7	20.37	13	15.62	26.56	11	40.7	26.09	–	–	–	–
COc1ccc2c(c1)c(CC(=O)O)c(C)n2C(=O)c1ccc(Cl)cc1 [INDOMETHACIN]	–	–	–	–	–	–	–	–	–	–	–	–	–	–	–	65.2	57.8	58	50
